Published values from different studies.
Compare with care: the assays were run in different laboratories.
Effect on: metabolic stability

CCOc1ccc2ccc(=O)oc2c1 — hepatocyte CLint (male CD-1 mouse, hepatocytes; 1 µM): > 46.2 µL/min/10⁶ cells
O=c1ccc2ccc(O)cc2o1 — scaled CLint (mouse, liver microsomes): 183 L/h/kg
O=c1ccc2cc(O)ccc2o1 — microsomal CLint (mouse, liver microsomes): 170 µL/min/mg
Cc1ccc(Cn2cc(C(=O)NN)c(=O)c3cc(Oc4ccccc4)ccc32)cc1 — microsomal CLint (male CD-1 mouse, liver microsomes; 1 µM): < 11.6 µL/min/mg
O=C(O)Cc1ccccc1Nc1c(Cl)cccc1Cl — scaled CLint (mouse, liver microsomes): 5.42 L/h/kg
CCN(CCN)c1ccc(Nc2cc(NC3CC3)n3ncc(C#N)c3n2)cc1-n1cnnc1 — scaled CLint (male CD-1 mouse, hepatocytes; 1 µM, serum-free): < 1.92 L/h/kg
CC1(CN)CCN(c2cnc3c(Sc4ccncc4Cl)n[nH]c3n2)CC1 — scaled CLint (mouse, liver microsomes): 0.523 L/h/kg
CC(C)Oc1ccc(S(=O)(=O)c2ccc(Oc3cc(OCC(N)=O)c(C(=O)C(Cl)Cl)cc3[N+](=O)[O-])cc2)cc1 — microsomal CLint (mouse, liver microsomes): 197 µL/min/mg
